In the library only some 2.8% were active in any assay of this set; here they are far more common.
14-3-3 Bad inh – inhibitors of 14-3-3 zeta/Bad binding, primary screen, biochemical, TR-FRET, bovine 14-3-3 zeta | 14-3-3 protein zeta/delta (Bos taurus), P63103 | TR-FRET 14-3-3zeta/Dy647-pBad peptide displacement, 1 h | inhibition, % at 21.7 µM | hit rate 0.71% among 220,000;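 active means inhibition above about 70%, limit read from the data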
eIF4E 4G PPI – eIF4E–eIF4G protein interaction inhibitors, primary screen, biochemical, uHTS, TR-FRET, eIF4GI fragment. hit rate 0.37% among 220,000. TR-FRET eIF4E-eIF4GI(517-606) binding, 2 h. AID 782, 2007. inhibition, % at 21.7 µM. Eukaryotic translation initiation factor 4E (Mus musculus) + Eukaryotic translation …
p47phox inh – p47phox/p22phox peptide binding inhibitors, primary screen, biochemical, uHTS, NADPH oxidase regulatory subunit. Neutrophil cytosol factor 1 (Homo sapiens), P14598. fluorescence polarization, 2 h. inhibition, % at 24.7 µM. hit rate 0.53% among 220,000. AID 1274, 2008
Target sequence (P14598 whole entry, looked up): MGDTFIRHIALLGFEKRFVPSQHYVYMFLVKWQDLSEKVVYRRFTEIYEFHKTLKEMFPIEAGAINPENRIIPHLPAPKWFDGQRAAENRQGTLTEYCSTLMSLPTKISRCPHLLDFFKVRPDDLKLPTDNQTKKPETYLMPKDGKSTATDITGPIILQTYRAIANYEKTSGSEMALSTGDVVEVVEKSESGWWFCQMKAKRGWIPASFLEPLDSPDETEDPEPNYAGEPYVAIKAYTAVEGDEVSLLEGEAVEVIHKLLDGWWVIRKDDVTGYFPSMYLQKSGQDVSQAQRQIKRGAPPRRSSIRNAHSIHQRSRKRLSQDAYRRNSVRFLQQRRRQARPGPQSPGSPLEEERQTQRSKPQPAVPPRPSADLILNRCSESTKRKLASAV
RBBP9 inhibitor – human RBBP9 inhibitors, primary screen, biochemical, fluorescence polarization, FP-Rh probe, HTS | Serine hydrolase RBBP9 (Homo sapiens), O75884 | AID 1515, 2009 | inhibition, % at 7.94 µM | recombinant RBBP9 | hit rate 0.2% among 220,000;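 active means inhibition above the campaign mean of all tested compounds plus 3 SD, cut at about 14% in these data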
Target sequence (O75884 whole entry, looked up): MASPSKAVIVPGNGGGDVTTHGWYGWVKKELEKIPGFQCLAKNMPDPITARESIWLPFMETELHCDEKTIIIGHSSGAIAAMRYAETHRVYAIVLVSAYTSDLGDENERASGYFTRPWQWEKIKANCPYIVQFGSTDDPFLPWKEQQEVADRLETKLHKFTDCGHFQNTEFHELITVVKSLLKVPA
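Assay system: recombinant human RBBP9; Reagent: Serine-hydrolase probe FP-Rh, 375 nM pre-mixing; Doses: 7.94 µM single dose, 0.794% DMSO; Incubation: 30 min then 45 min, 25 °C; Detection: fluorescence polarization (mP), excitation 525 nm, emission 598 nm; Evaluation: percent inhibition from mP, scaled between DMSO and no-protein wells.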
Wee1 stabilizer – Wee1 degradation inhibitors, primary screen, cell-based, HeLa, Wee1K328M-luciferase, luminescence. HeLa Luc-Wee1K328M stability; 100% = proteasome inhibitor MG132 effect. reporter increase, % at 5 µM. hit rate 1.2% among 220,000. Wee1-like protein kinase (Homo sapiens), P30291. AID 1321, 2008;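 active means activation above the mean of all tested compounds plus 3 SD, set per screening run, cut at about 8.8% in these data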;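 further: cells exposed to compound for 20 h before luminescence read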
Numbers stand for hits.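 How the source made its calls, unless noted: active means inhibition above about 30% (limit read from the data); inactive means the rest.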

How did O=C(Nc1cccc(NC(=O)c2ccc(Br)o2)n1)c1ccc(Br)o1 do in these assays?
14-3-3 Bad inh: 75; eIF4E 4G PPI: inactive; p47phox inh: inactive; RBBP9 inhibitor: inactive; Wee1 stabilizer: inactive

How did O=S1(=O)N=C(Oc2cccc3ccccc23)c2ccccc21 do in these assays?
14-3-3 Bad inh: 86; eIF4E 4G PPI: inactive; p47phox inh: inactive; RBBP9 inhibitor: inactive; Wee1 stabilizer: inactive

What do the screens show for `COc1cc(/C=C2\SC(=S)N(N3CCOCC3)C2=O)ccc1O`?
14-3-3 Bad inh: inactive; eIF4E 4G PPI: inactive; p47phox inh: inactive; RBBP9 inhibitor: inactive; Wee1 stabilizer: 9.0

Results for C/C(=N\Nc1nc(Cl)c(Cl)cc1Cl)c1ccc(S(=O)(=O)NCc2ccco2)cc1 ?
14-3-3 Bad inh: inactive; eIF4E 4G PPI: inactive; p47phox inh: inactive; RBBP9 inhibitor: inactive; Wee1 stabilizer: inactive

How did O=C(Cc1ccc(F)cc1)NCC1CCCO1 (stereo unspecified) do in these assays?
14-3-3 Bad inh: inactive; eIF4E 4G PPI: inactive; p47phox inh: inactive; RBBP9 inhibitor: inactive; Wee1 stabilizer: inactive

How did O=C(O)c1ccc(-c2ccc(/C=C3\NC(=O)N(Cc4ccc(Cl)cc4)C3=O)o2)cc1 do in these assays?
14-3-3 Bad inh: inactive; eIF4E 4G PPI: 33; p47phox inh: inactive; RBBP9 inhibitor: inactive; Wee1 stabilizer: inactive

What do the screens show for `COCCNc1c(-c2ccc(OC)c(OC)c2)nc2ccc(Cl)cn12`?
14-3-3 Bad inh: inactive; eIF4E 4G PPI: inactive; p47phox inh: inactive; RBBP9 inhibitor: inactive; Wee1 stabilizer: inactive

What do the screens show for `CCCC(=O)Nc1ccc(Cl)c(NC(=O)c2cccc(OC)c2)c1`?
14-3-3 Bad inh: inactive; eIF4E 4G PPI: inactive; p47phox inh: inactive; RBBP9 inhibitor: inactive; Wee1 stabilizer: inactive

Results for CC(C)Oc1cccc(C(=O)Nc2ccc(Br)cc2F)c1 ?
14-3-3 Bad inh: inactive; eIF4E 4G PPI: inactive; p47phox inh: inactive; RBBP9 inhibitor: inactive; Wee1 stabilizer: 9.1

Results for CCOC(=O)C1CCCN(C(=S)Nc2cccc(Cl)c2)C1 (stereo unspecified) ?
14-3-3 Bad inh: inactive; eIF4E 4G PPI: inactive; p47phox inh: inactive; RBBP9 inhibitor: inactive; Wee1 stabilizer: inactive

What do the screens show for `Cc1oc(-c2cccc3ccccc23)nc1CN1CCN(c2ncnc3ccccc23)CC1`?
14-3-3 Bad inh: inactive; eIF4E 4G PPI: inactive; p47phox inh: inactive; RBBP9 inhibitor: inactive; Wee1 stabilizer: inactive

What do the screens show for `Cc1cc(C)nc(NC(=O)CSc2ncccn2)n1`?
14-3-3 Bad inh: inactive; eIF4E 4G PPI: inactive; p47phox inh: inactive; RBBP9 inhibitor: inactive; Wee1 stabilizer: inactive

How did c1ccc(CSC2=NCCCN2)cc1 do in these assays?
14-3-3 Bad inh: inactive; eIF4E 4G PPI: inactive; p47phox inh: inactive; RBBP9 inhibitor: inactive; Wee1 stabilizer: inactive

How did O=C(O)c1ccc2c(c1)CCC2 do in these assays?
14-3-3 Bad inh: inactive; eIF4E 4G PPI: inactive; p47phox inh: inactive; RBBP9 inhibitor: inactive; Wee1 stabilizer: inactive

What do the screens show for `O=C(Nc1ccccc1)C1=C[C@@H](c2ccccc2)C[C@@H](OCc2ccc(CO)cc2)O1`?
14-3-3 Bad inh: inactive; eIF4E 4G PPI: inactive; p47phox inh: inactive; RBBP9 inhibitor: inactive; Wee1 stabilizer: inactive

Results for CCOc1ccccc1N(C(=O)Nc1cccc(Cl)c1)C1=NC(C)CS1 (stereo unspecified) ?
14-3-3 Bad inh: inactive; eIF4E 4G PPI: inactive; p47phox inh: 35.2; RBBP9 inhibitor: inactive; Wee1 stabilizer: inactive

Results for O=S(=O)(c1cccc2cccnc12)N1CCCc2ccccc21 ?
14-3-3 Bad inh: inactive; eIF4E 4G PPI: inactive; p47phox inh: inactive; RBBP9 inhibitor: inactive; Wee1 stabilizer: inactive

How did O=C(CCSCc1ccccc1Cl)NCc1cccs1 do in these assays?
14-3-3 Bad inh: inactive; eIF4E 4G PPI: inactive; p47phox inh: inactive; RBBP9 inhibitor: inactive; Wee1 stabilizer: inactive

How did C=CCN1C(=O)/C(=C2/Sc3ccccc3N2CCCS(=O)(=O)O)SC1=S do in these assays?
14-3-3 Bad inh: 72; eIF4E 4G PPI: inactive; p47phox inh: inactive; RBBP9 inhibitor: inactive; Wee1 stabilizer: inactive

What do the screens show for `Cc1cc(C)cc(NC(=O)c2ccccc2CC[N+](=O)[O-])c1`?
14-3-3 Bad inh: inactive; eIF4E 4G PPI: 76; p47phox inh: inactive; RBBP9 inhibitor: inactive; Wee1 stabilizer: inactive

How did COc1ccccc1-n1cnnc1SCC(=O)Nc1ncc(Cl)cc1Cl do in these assays?
14-3-3 Bad inh: inactive; eIF4E 4G PPI: inactive; p47phox inh: inactive; RBBP9 inhibitor: inactive; Wee1 stabilizer: inactive

Results for Cc1ccc(C2CC(=O)C(C=NCCN3CCN(C(=S)Nc4ccccc4)CC3)=C(O)C2)cc1 (stereo unspecified) ?
14-3-3 Bad inh: inactive; eIF4E 4G PPI: 97; p47phox inh: inactive; RBBP9 inhibitor: inactive; Wee1 stabilizer: inactive

What do the screens show for `CCN(C(=O)c1cnc(OC)cc1C(F)(F)F)c1ccc(Cl)cc1Cl`?
14-3-3 Bad inh: inactive; eIF4E 4G PPI: inactive; p47phox inh: inactive; RBBP9 inhibitor: inactive; Wee1 stabilizer: inactive

How did Cc1ccc(C2C(C#N)=C(N)SC(N)=C2C#N)o1 do in these assays?
14-3-3 Bad inh: inactive; eIF4E 4G PPI: inactive; p47phox inh: inactive; RBBP9 inhibitor: inactive; Wee1 stabilizer: inactive

Results for Cc1nn(Cc2ccccc2)c(C)c1C(=O)NCCN1C(=O)S/C(=C\c2ccccc2)C1=O ?
14-3-3 Bad inh: inactive; eIF4E 4G PPI: inactive; p47phox inh: 30; RBBP9 inhibitor: inactive; Wee1 stabilizer: inactive

Results for O=C(c1ccccc1)N1CCN(C2CCCCCC2)CC1 ?
14-3-3 Bad inh: 72; eIF4E 4G PPI: inactive; p47phox inh: inactive; RBBP9 inhibitor: inactive; Wee1 stabilizer: inactive

Results for O=C(CNCC1CCCO1)Nc1ccccc1N1CCCCCC1 (stereo unspecified) ?
14-3-3 Bad inh: 82.2; eIF4E 4G PPI: inactive; p47phox inh: inactive; RBBP9 inhibitor: inactive; Wee1 stabilizer: inactive

Results for CCN(Cc1ccccc1)c1ccc(/C=N/N=C(N)N)cc1 ?
14-3-3 Bad inh: inactive; eIF4E 4G PPI: inactive; p47phox inh: 47; RBBP9 inhibitor: inactive; Wee1 stabilizer: inactive

Results for O=C1CN(C(=O)c2cc([N+](=O)[O-])ccc2Cl)C(c2ccc(F)cc2)c2cc(F)ccc2N1 (stereo unspecified) ?
14-3-3 Bad inh: inactive; eIF4E 4G PPI: inactive; p47phox inh: inactive; RBBP9 inhibitor: inactive; Wee1 stabilizer: inactive

Results for CC(C)Cn1c(-c2cccs2)nc2nc3ccccc3nc21 ?
14-3-3 Bad inh: inactive; eIF4E 4G PPI: inactive; p47phox inh: inactive; RBBP9 inhibitor: inactive; Wee1 stabilizer: inactive

Results for Cc1c(Cl)cccc1NC(=O)CCC(=O)NNC(=O)c1ccccc1Cl ?
14-3-3 Bad inh: inactive; eIF4E 4G PPI: 65; p47phox inh: inactive; RBBP9 inhibitor: inactive; Wee1 stabilizer: inactive

Results for CCCCC(=O)Nc1ccc(C(=O)Nc2nnc(COC)s2)cc1 ?
14-3-3 Bad inh: inactive; eIF4E 4G PPI: inactive; p47phox inh: inactive; RBBP9 inhibitor: inactive; Wee1 stabilizer: inactive

Screening data deposited in PubChem BioAssay by several laboratories.
